In ChEMBL document CHEMBL4043295, “Marbostat-100 Defines a New Class of Potent and Selective Antiinflammatory and Antirheumatic Histone Deacetylase 6 Inhibitors” (J Med Chem, 2018):
Calls of active or inactive are those of the source. No cut-off for these calls is given here.

Legend:
HEL = test: Cell cycle arrest in human HEL cells at 5 to 1000 nM after 24 hrs by propidium iodide staining-based flow cytometric method; format: functional
Histone deacetylase 4 = Histone deacetylase 4 (Homo sapiens, UniProt P56524); test: Inhibition of recombinant human C-terminal GST-tagged HDAC4 expressed in baculovirus-infected insect cells using Boc-Lys(TFA)-AMC as substrate by fluorimeter
Chain of Histone deacetylase 4 (P56524 whole entry): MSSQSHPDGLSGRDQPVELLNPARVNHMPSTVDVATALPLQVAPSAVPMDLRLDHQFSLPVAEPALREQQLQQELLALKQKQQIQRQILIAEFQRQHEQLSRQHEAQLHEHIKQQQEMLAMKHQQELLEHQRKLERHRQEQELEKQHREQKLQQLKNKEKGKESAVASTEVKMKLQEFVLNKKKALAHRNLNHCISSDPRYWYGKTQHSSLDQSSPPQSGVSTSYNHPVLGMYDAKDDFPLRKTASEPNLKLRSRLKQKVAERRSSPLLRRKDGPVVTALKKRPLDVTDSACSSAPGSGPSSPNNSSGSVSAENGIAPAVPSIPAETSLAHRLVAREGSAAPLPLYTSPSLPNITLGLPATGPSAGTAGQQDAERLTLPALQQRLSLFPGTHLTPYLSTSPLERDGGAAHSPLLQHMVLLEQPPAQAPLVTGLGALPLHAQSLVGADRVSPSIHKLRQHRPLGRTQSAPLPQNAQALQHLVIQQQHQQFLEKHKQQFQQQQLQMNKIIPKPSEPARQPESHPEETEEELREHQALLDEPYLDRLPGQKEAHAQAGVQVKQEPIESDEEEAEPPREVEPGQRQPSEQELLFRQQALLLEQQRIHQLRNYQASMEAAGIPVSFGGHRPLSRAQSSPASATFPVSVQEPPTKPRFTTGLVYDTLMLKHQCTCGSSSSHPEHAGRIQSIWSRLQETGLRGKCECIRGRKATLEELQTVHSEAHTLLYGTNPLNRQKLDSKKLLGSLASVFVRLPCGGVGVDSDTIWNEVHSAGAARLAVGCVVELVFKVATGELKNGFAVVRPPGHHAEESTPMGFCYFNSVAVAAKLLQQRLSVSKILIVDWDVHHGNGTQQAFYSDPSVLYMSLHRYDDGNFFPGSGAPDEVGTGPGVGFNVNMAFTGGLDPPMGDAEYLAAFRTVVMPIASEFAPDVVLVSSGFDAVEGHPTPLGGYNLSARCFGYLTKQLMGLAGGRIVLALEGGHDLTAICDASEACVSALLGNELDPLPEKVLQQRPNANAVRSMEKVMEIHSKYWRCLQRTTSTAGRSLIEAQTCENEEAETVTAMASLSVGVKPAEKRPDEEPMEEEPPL

Mus musculus [1] = test: Antiarthritic activity in DBA/1J mouse collagen-induced arthritis model assessed as decrease in bone erosion in joints at 30 mg/kg, ip administered every morning for 12 to 14 days; format: functional, organism-based
Outline: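 Collagen type II-induced arthritis in mice, treated at 30 mg/kg versus vehicle. Arthritic paws were assessed histologically for synovial inflammation, cellular invasion, cartilage degradation and bone erosion.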

Mus musculus [2] = test: Antiarthritic activity in DBA/1J mouse collagen-induced arthritis model assessed as reduction of articular bone erosion in arthritic hind paw at 30 mg/kg, ip administered every morning for 12 to 14 days measured post last dose by microCT method relative to vehicle-treated control; format: functional, organism-based
[3] = biological target: T1, Protein deacetylase HDAC6 (Homo sapiens) (UniProt Q9UBN7); conditions: 50 nM
T1 sequence (whole entry): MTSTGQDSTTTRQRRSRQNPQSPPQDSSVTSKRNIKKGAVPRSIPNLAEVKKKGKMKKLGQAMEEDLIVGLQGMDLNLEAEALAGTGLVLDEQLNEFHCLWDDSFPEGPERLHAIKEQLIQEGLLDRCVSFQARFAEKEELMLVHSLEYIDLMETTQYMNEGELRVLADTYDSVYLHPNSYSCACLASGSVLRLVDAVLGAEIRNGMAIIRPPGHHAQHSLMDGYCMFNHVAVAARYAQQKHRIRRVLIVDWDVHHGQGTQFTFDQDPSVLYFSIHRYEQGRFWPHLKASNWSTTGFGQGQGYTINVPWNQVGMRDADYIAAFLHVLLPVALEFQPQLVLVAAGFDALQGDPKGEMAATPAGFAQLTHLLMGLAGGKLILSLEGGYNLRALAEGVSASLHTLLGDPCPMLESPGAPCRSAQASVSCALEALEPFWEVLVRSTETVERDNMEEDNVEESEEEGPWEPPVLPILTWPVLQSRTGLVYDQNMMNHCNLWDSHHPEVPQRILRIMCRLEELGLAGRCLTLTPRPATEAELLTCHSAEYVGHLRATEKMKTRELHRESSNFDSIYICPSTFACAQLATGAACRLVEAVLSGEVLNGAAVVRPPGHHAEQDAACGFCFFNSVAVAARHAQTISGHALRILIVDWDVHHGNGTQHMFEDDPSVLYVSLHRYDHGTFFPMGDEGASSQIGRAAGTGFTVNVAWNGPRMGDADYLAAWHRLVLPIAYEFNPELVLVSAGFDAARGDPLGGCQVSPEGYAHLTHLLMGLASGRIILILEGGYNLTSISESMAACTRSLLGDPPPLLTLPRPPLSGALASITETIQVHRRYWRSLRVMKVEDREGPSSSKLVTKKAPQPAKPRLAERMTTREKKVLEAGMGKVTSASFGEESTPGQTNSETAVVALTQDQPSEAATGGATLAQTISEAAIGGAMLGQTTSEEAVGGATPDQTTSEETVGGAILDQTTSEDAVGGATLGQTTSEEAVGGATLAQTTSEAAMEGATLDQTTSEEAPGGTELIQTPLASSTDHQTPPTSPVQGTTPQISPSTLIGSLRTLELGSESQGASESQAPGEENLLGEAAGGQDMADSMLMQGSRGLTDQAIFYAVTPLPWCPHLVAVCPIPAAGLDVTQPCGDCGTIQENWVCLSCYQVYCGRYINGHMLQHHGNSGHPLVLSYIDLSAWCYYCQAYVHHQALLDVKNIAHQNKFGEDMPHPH

Histone deacetylase 11 = biological target: T2, Histone deacetylase 11 (Homo sapiens, UniProt Q96DB2); test: Inhibition of recombinant human N-terminal His-tagged HDAC11 (1 to 347 residues) expressed in baculovirus-infected insect cells using RHKK(Ac)AMC as substrate by fluorimeter
T2 sequence (Q96DB2 whole entry): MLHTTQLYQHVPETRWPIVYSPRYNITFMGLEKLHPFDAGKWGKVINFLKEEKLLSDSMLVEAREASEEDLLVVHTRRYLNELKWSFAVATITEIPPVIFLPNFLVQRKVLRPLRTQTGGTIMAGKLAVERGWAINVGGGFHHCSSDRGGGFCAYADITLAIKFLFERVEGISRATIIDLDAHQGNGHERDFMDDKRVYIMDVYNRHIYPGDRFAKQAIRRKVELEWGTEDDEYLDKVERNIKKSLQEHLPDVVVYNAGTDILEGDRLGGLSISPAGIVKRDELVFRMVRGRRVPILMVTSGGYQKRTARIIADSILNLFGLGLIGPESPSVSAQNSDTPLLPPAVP

Ki (Histone deacetylase 4): 1820 nM
inhibition [3]: Active
Ki (Histone deacetylase 11): 495 nM
SMILES: CN1C(=O)C2CN(Cc3c2c2ccccc2n3Cc2ccc(C(=O)NO)cc2)C1=O (stereo unspecified)
Activity (HEL): inactive
Activity (Mus musculus [1]): Active
Activity (Mus musculus [2]): Active
